Activity calls are given as the source filed them. The calls are words filed in the database; no cut-off is given here.
System: J774.A1
Test: Cytotoxicity against mouse J774.A1 cells assessed as reduction in cell viability at 10 uM measured after 24 hrs by MTT assay
Assay type: toxicity, cell-based
Conditions: j774.a1, 24 h
In short: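 J774A.1 cells seeded and incubated 24 h, then exposed to 10 μM compound for 24 h. MTT (5.0 mg/mL) added as 10 % for 4 h, formazan dissolved in DMSO with 30 min shaking, absorbance read at 490 nm. Expressed as % of control.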

Structure (SMILES) | Activity
CC(=O)N1CCN(CCCOc2cc(=O)oc3ccccc23)CC1 | Non-Toxic
O=c1cc(OCCCN2CCN(CCO)CC2)c2ccccc2o1 | Non-Toxic
O=c1cc(OCCOCCN2CCNCC2)c2ccccc2o1 | Non-Toxic

System: J774.A1
Test: Antiinflammatory activity in LPS-induced mouse J774.a1 cells assessed as inhibition of IL-6 production at 10 uM pretreated for 2 hrs followed by LPS stimulation and measured after 30 mins by ELISA relative to control
Assay type: functional
Conditions: time 2.5 hrs
In short: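 J774A.1 cells (DMEM, 10 % FBS, 37 °C) treated with 10 μM compound or 4-HC for 2 h, then LPS. After 30 min, IL-6 in medium measured by ELISA. Result is % inhibition, mean ± SEM of three independent experiments.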

Structure (SMILES) | inhibition at 10 µM [%] | inhibition
O=c1cc(OCc2cccc(F)c2)c2ccccc2o1 | 4.36 | –
O=c1cc(OCCNCCc2cccs2)c2ccccc2o1 | 34.7 | –
O=c1cc(OCCNCCCN2CCOCC2)c2ccccc2o1 | 21.8 | –
COCCN1CCN(CCOc2cc(=O)oc3ccccc23)CC1 | – | inactive
CC1CCCN(CCCOc2cc(=O)oc3ccccc23)C1 (centres undefined) | – | inactive
CCN1CCN(CCOc2cc(=O)oc3ccccc23)CC1 | 18.1 | –
O=c1cc(OCCCNCCc2cccs2)c2ccccc2o1 | – | inactive
O=c1cc(OCCCCN2CCOCC2)c2ccccc2o1 | – | inactive
CC(=O)N1CCN(CCCOc2cc(=O)oc3ccccc23)CC1 | 42.3 | –
O=c1cc(OCCN2CCN(CCO)CC2)c2ccccc2o1 | 48.8 | –
O=c1cc(OCCCN2CCN(CCO)CC2)c2ccccc2o1 | 51.3 | –
CCN1CCN(CCCOc2cc(=O)oc3ccccc23)CC1 | 30.1 | –
O=c1cc(OCCCNCCCN2CCCC2)c2ccccc2o1 | 54.4 | –
O=c1cc(OCCCNCCCN2CCOCC2)c2ccccc2o1 | – | inactive
CC1CCCN(CCOc2cc(=O)oc3ccccc23)C1 (centres undefined) | 48.8 | –
O=c1cc(OCCOCCN2CCNCC2)c2ccccc2o1 | 50.1 | –
COCCN1CCN(CCCOc2cc(=O)oc3ccccc23)CC1 | – | inactive
CN(C)CCCOc1cc(=O)oc2ccccc12 | – | inactive
COc1cccc(COc2cc(=O)oc3ccccc23)c1 | 50.4 | –
O=c1cc(O)c2ccccc2o1 [4-HYDROXYCOUMARINS] | 17.3 | –
O=c1cc(OCCN2CCN(C3CC3)CC2)c2ccccc2o1 | – | inactive
O=c1cc(OCC2CO2)c2ccccc2o1 (centres undefined) | – | inactive
Cc1cc(C)cc(COc2cc(=O)oc3ccccc23)c1 | 17.5 | –
O=c1cc(OCCN2CCOCC2)c2ccccc2o1 | 17.5 | –
O=c1cc(OCCCN2CCCC2)c2ccccc2o1 | 39 | –

System: Mus musculus
Test: Protection against LPS-induced C57BL/6 mouse model of acute lung injury assessed as reduction in IL-6 level in serum at 20 mg/kg, po administered 3 times for every 12 hrs followed by LPS stimulation at 5 mg/kg and measured after 6 hrs by ELISA
Assay type: functional, organism-based
Conditions: time 30.0 hrs
In short: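 C57BL/6 mice, 6 per group. Gavaged at 20 mg/kg three times at 12 h intervals; controls received saline, and dexamethasone 20 mg/kg served as reference. After the last dose, LPS 5 mg/kg given intratracheally. At 6 h, blood collected for serum IL-6 by ELISA. Left lung lavaged with 3 × 200 μL saline, and BALF assayed for IL-6, total protein and neutrophil count. Mean ± SEM, n = 6.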

Structure (SMILES) | Activity
C[C@@H]1C[C@H]2[C@@H]3CCC4=CC(=O)C=C[C@]4(C)[C@@]3(F)[C@@H](O)C[C@]2(C)[C@@]1(O)C(=O)CO | Active

Source: ChEMBL document CHEMBL5500386, “Design, synthesis and bioactivity evaluation of 4-hydroxycoumarin derivatives as potential anti-inflammatory agents against acute lung injury and colitis” (Eur J Med Chem, 2024)
